Assays:
[1] = Drug concentration in C57BL6 mouse colon at 1 mg/kg, po administered as single dose measured after 24 to 48 hrs by LC-MS/MS analysis; type: ADME, organism-based; settings: in vivo, time 24-48 hrs
Procedure, shortened: (§1)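 Single oral dose of 1, 3 or 100 mg/kg in mouse. Plasma (ng/mL) and colon and ileum (ng/g) exposure sampled at 6, 24 and 48 h, and at 72 h for the top dose; mean values reported.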

[2] = Drug concentration in C57BL6 mouse plasma at 100 mg/kg, po administered as single dose measured after 24 to 72 hrs by LC-MS/MS analysis; type: ADME, organism-based; settings: in vivo, time 24-72 hrs; procedure, shortened: as §1
[3] = Drug concentration in C57BL6 mouse colon at 100 mg/kg, po administered as single dose measured after 24 hrs by LC-MS/MS analysis; type: ADME, organism-based; settings: read-out: Ct; procedure, shortened: as §1
Mus musculus [4] = test: Gastroprokinetic activity in CD-1 mouse assessed as stimulation of gastrointestinal motility by measuring fecal number at 1 mg/kg, po measured after 1 hrs (reference value: 3 +/-0.8); type: functional
Mus musculus [5] = test: Gastroprokinetic activity in CD-1 mouse assessed as stimulation of gastrointestinal motility by measuring fecal number at 1 mg/kg, po measured after 6 hrs (reference value: 20.1 +/-1.4); type: functional
Mus musculus [6] = test: Gastroprokinetic activity in CD-1 mouse assessed as stimulation of gastrointestinal motility by measuring fecal number at 100 mg/kg, po measured after 2 hrs (reference value: 5.3 +/-0.7); type: functional
Mus musculus [7] = test: Gastroprokinetic activity in CD-1 mouse assessed as stimulation of gastrointestinal motility by measuring total fecal weight at 100 mg/kg, po measured after 2 hrs (reference value: 0.13 +/-0.02 g); type: functional

- Ct [1]: < 20 ng/mL
- Cp [2]: < 20 ng/mL
- concentration at 24 h [3]: 164 ng/g
Compound: Clc1cnc(CNc2cc3sncc3cc2Cl)s1
- Activity (Mus musculus [4]): 4.3
- Activity (Mus musculus [5]): 24.3
- Activity (Mus musculus [6]): 10.2
- Activity (Mus musculus [7]): 0.31 g

Reference: ChEMBL document CHEMBL4823260, “From High-Throughput Screening to Target Validation: Benzo[d]isothiazoles as Potent and Selective Agonists of Human Transient Receptor Potential Cation Channel Subfamily M Member 5 Possessing In Vivo Gastrointestinal Prokinetic Activity in Rodents” (J Med Chem, 2021)
